Experiment [1] has as its system Candida albicans. Description: Antifungal activity against Candida albicans infected in Sprague-Dawley rat vaginal infection model assessed as reduction in vaginal fungal burden at 1 mg/kg, administered intravaginally on day 1 to day 3 post fungal inoculation measured on day 4. It counts as functional, organism-based. Put shortly: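 Ovariectomized rats inoculated intravaginally with 0.1 mL of 1×10^7 CFU/mL C. albicans on days 10, 11 and 12 after surgery. Compound in saline with 1% DMSO (2, 4, 8 mg/mL) given intravaginally on days 1–3 post-inoculation. On day 4, 100 µL vaginal fluid plated on chloramphenicol SDA agar for CFU counts.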

In experiment [2] the test system is Candida albicans. Description: Antibiofilm activity against Candida albicans SC5314 cultured in YPD media containing 10% FBS assessed inhibition of yeast-to-hypha morphological transition after 3 hrs. It counts as functional, organism-based. Put shortly: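 Yeast-to-hypha transition in YPD with 10% (v/v) FBS across compound concentrations; cell morphology photographed after 3 h at 37°C.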

The subject of experiment [3] is Candida albicans. Description: Antifungal activity against Candida albicans SC5314 after 48 hrs by spectrophotometric analysis. The class given is functional. Particulars: SC5314, 48 h.
Experiment [4] deals with Candida albicans. Description: Antibiofilm activity against Candida albicans SC5314 assessed as disruption of biofilm formation at 12.8 ug/ml. The class given is functional, organism-based.
In experiment [5] the test system is Candida albicans. Description: Antibiofilm activity against Candida albicans SC5314 assessed down regulation of HGC1 gene at 0.4 ug/ml after 1 hr by qRT-PCR analysis. The class given is functional, organism-based. Put shortly: (§1)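 Biofilm grown in dishes with 0.4 µg/mL compound or DMSO control for 1 h; total RNA isolated and transcripts quantified by real-time RT-PCR. Normalized to 18S rRNA, expressed as fold change vs untreated SC5314. Mean ± SD of three independent experiments.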

Experiment [6] deals with Candida albicans. Description: Antibiofilm activity against Candida albicans SC5314 cultured in SLAD media assessed inhibition of yeast-to-hypha morphological transition after 3 hrs. The class given is functional, organism-based. Put shortly:
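Hyphal induction in Lee's (pH 6.8), Spider, SLAD or RPMI 1640 medium with compound; morphology assessed by microscopy.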

Experiment [7] concerns Staphylococcus aureus. Description: Antibacterial activity against Staphylococcus aureus NRS271 after 24 hrs. It counts as functional. To be noted: NRS271, 24 h.
Experiment [8] relates to Staphylococcus aureus. Description: Antibacterial activity against Staphylococcus aureus Mu50 after 24 hrs. It counts as functional. Particulars: Mu50, 24 h.
Experiment [9] concerns Candida albicans. Description: Antibiofilm activity against Candida albicans SC5314 assessed down regulation of EFG1 gene at 0.4 ug/ml after 1 hr by qRT-PCR analysis. It counts as functional, organism-based. Put shortly: as §1
(In general: Real-time PCR tracks product formation cycle by cycle.)

The subject of another experiment is Nakaseomyces glabratus. Description: Antifungal activity against Candida glabrata 537 after 24 hrs by spectrophotometric analysis. It counts as functional. To be noted: Nakaseomyces glabratus, 537, 24 h. Put shortly: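 Broth microdilution in RPMI 1640, inoculum 5×10^3 CFU/mL, compounds from 6.4 mg/mL DMSO stocks, 35 ℃ for 24 h. Growth read as OD600; MIC80 taken as lowest concentration giving 80% growth inhibition. Triplicate.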

In experiment [10] the test system is Candida albicans. Description: Antibiofilm activity against Candida albicans SC5314 assessed down regulation of CYR1 gene at 0.4 ug/ml after 1 hr by qRT-PCR analysis. It counts as functional, organism-based. Put shortly:
as §1

Experiment [11] has as its system Candida albicans. Description: Antifungal activity against fluconazole-resistant Candida albicans clinical isolate 032 after 24 hrs by spectrophotometric analysis. It counts as functional. To be noted: isolate 032, 24 h. Put shortly:
(§2)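 Broth microdilution (MIC80) against fluconazole-resistant clinical C. albicans isolates from a Shanghai hospital. Strains were grown in YPD at 30 ℃. Compounds came from 6.4 mg/mL DMSO stocks and were tested over a concentration series on 5×10^3 CFU/mL inoculum in RPMI 1640 at 35 ℃ for 24 h. OD600 was read; MIC80 is the lowest concentration giving 80% growth inhibition. Done in triplicate.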

Experiment [12] concerns Candida albicans. Description: Antifungal activity against fluconazole-resistant Candida albicans clinical isolate 103 after 24 hrs by spectrophotometric analysis. Particulars: isolate 103, 24 h. The class given is functional. Put shortly:
as §2

The test system of experiment [13] is Candida albicans. Description: Antibiofilm activity against Candida albicans SC5314 assessed as disruption of biofilm formation at 6.4 ug/ml. The class given is functional, organism-based.

We go through two molecules from ChEMBL document CHEMBL4138161, “Discovery of simplified sampangine derivatives as novel fungal biofilm inhibitors” (Eur J Med Chem, 2018).

In brackets after ≈: the same amount, converted by molar mass. Activity calls are given as the source filed them. No cut-off for these calls is given here.

What is called MIC80 is the lowest concentration that inhibits either 80% of growth or 80% of the strains tested, depending on the study. Regarding `CCCc1ccnc2c1C(=O)c1sc([N+](=O)[O-])cc1C2=O`, the outcome in the experiment with Candida albicans [1], in the experiment on Candida albicans [4], with Candida albicans [5], in the experiment with Candida albicans [9] and in the experiment with Candida albicans [10] was Active. The Activity entry in the experiment with Candida albicans [2] and in the experiment with Candida albicans [6] was “Dose-dependent effect” throughout. Further, the MIC80 with Candida albicans [3] is 0.5 µg/mL (≈ 1.65 µM); against Staphylococcus aureus [7], over 128 µg/mL; against Staphylococcus aureus [8], over 128 µg/mL; against Nakaseomyces glabratus, 2 µg/mL (≈ 6.62 µM); in the experiment with Candida albicans [11], 1 µg/mL (≈ 3.31 µM); in the experiment with Candida albicans [12] it was 0.5 µg/mL (≈ 1.65 µM).

Take `CCc1ccnc2c1C(=O)c1sc([N+](=O)[O-])cc1C2=O`: the outcome in the experiment on Candida albicans [1], with Candida albicans [5], with Candida albicans [9], in the experiment on Candida albicans [10] and in the experiment on Candida albicans [13] was Active. Further, the Activity result with Candida albicans [2] and in the experiment with Candida albicans [6] was “Dose-dependent effect” in each case. In addition, the MIC80 against Candida albicans [3] is 0.25 µg/mL (≈ 0.867 µM); against Staphylococcus aureus [7] it was over 128 µg/mL; against Staphylococcus aureus [8], over 128 µg/mL; in the experiment on Nakaseomyces glabratus it was 2 µg/mL (≈ 6.94 µM); against Candida albicans [11], 0.5 µg/mL (≈ 1.73 µM); in the experiment with Candida albicans [12] it was 0.25 µg/mL (≈ 0.867 µM).
